# PMC10905627 (Oncogene, 2018)
# Like-named read-outs stand apart in the source and are kept apart here. Peptide text beside a SMILES is read from it. * marks the point of attachment. Cbz = O=C(OCc1ccccc1)*; CH2F = FC*
# Tests used:
# [1] = Metabolic stability in mouse liver microsomes; format: in vitro ADME
# [2] = tested on: H1299 lung cancer cells; assay: Cell viability; format: cell-based, human; settings: for cell death, JL5 compared with DMH2: H1299, 2.5 μM, 3 days; for effect on JL5-induced cell death: H1299, pretreated 1 h, then JL5 3 days
# [3] = LCMS of stored solid sample; format: physicochemical; settings: stored as a solid in a desiccator for 4 months
# [4] = cited from earlier work
# [5] = molecular target: T1, ALK2/ACVR1 (Homo sapiens, UniProt Q04771); settings: read-out: IC50 ALK2/ACVR1; previously reported; cited from earlier work
# T1 sequence (Q04771 21-509): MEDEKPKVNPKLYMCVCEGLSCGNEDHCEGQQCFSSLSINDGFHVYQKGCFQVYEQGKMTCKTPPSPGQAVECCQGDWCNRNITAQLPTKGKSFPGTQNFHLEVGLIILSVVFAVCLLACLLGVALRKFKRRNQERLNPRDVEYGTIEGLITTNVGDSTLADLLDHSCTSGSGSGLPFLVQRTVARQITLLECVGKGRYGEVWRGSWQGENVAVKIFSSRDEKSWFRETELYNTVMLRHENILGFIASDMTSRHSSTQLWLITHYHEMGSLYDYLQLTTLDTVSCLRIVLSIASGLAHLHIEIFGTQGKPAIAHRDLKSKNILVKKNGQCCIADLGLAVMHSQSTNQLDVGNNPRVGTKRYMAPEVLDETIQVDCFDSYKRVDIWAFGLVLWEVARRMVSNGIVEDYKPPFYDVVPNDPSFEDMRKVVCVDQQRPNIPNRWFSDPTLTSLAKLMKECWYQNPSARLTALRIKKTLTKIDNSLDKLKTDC
# [6] = molecular target: T2, ALK3/BMPR1A (Homo sapiens, UniProt P36894); settings: read-out: IC50 ALK3/BMPR1A; previously reported; cited from earlier work
# [7] = molecular target: T3, ALK6/BMPR1B (Homo sapiens, UniProt O00238); settings: read-out: IC50 ALK6/BMPR1B; previously reported; cited from earlier work
# [8] = molecular target: T4, BMPR2 (Homo sapiens, UniProt Q13873); settings: read-out: IC50 BMPR2; previously reported; cited from earlier work
# T4 sequence (Q13873 27-1038): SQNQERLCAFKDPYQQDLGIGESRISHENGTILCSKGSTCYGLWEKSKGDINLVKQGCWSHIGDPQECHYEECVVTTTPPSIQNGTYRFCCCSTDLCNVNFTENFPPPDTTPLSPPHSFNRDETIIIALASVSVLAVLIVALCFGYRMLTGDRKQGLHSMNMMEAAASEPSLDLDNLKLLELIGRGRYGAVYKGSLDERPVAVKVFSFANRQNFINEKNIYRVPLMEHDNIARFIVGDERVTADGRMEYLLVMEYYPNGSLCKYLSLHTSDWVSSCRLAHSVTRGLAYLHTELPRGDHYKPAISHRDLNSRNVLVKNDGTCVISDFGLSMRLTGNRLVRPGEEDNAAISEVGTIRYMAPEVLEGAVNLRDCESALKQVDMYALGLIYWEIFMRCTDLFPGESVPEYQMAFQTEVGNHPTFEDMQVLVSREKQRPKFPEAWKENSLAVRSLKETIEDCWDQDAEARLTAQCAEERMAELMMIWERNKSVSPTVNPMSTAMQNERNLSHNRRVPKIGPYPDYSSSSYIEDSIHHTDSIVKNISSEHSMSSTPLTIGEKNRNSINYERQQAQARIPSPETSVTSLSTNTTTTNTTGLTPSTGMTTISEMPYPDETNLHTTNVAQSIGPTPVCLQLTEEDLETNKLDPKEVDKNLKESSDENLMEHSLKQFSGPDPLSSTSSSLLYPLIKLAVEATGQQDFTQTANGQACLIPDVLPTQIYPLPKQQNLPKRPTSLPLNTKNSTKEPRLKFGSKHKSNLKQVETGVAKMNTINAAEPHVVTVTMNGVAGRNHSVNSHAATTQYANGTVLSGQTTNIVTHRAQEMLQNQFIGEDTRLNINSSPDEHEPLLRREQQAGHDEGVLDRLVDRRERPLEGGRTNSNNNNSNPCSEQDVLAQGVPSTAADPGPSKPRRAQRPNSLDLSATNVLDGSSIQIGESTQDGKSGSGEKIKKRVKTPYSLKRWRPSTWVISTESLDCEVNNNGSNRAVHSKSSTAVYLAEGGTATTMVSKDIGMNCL
# [9] = tested on: Id1, TAK1, XIAP in H1299 tumors; settings: similar doses; cited from earlier work
# [10] = Pharmacokinetics in BALB/c mice; format: in vivo, mouse
# [11] = molecular target: T1, ALK2/ACVR1; assay: IC50 kinase assay ALK2; format: biochemical; settings: ATP 10 μM
# [12] = molecular target: T2, ALK3/BMPR1A; assay: IC50 kinase assay ALK3; format: biochemical; settings: ATP 10 μM
# [13] = molecular target: T3, ALK6/BMPR1B; assay: IC50 kinase assay ALK6; format: biochemical; settings: ATP 10 μM
# [14] = molecular target: T4, BMPR2; assay: IC50 kinase assay BMPR2; format: biochemical
# [15] = Toxicity studies in NSG mice; format: in vivo
# [16] = tested on: Id1 promoter; assay: Id1-luciferase reporter assay in H1299 cells; format: cell-based, human; settings: H1299 cells stably expressing reporter, 48 h
# Method in brief: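 H1299 cells stably carrying an Id-1 promoter–luciferase reporter were exposed to test compound for 48 h. Cells were then lysed and luminescence read on a luminometer. The experiment was run twice.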
# [17] = tested on: A549 cells; assay: Cell growth A549; format: cell-based, human; settings: A549, activating K-Ras mutation
# Method in brief: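 A549 cells grown in DMEM with 5% FBS, seeded in six-well plates and exposed to test compound from the following day for the set time. Live and dead cells were counted on a Vi-CELL analyser by trypan blue exclusion, 500 cells per sample.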
# [18] = tested on: H1299 cells; assay: Annexin V / 7-AAD staining; format: cell-based, human; settings: H1299, 2.5 μM, 48 h, vs DMSO
# Method in brief: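 H1299 cells in six-well plates exposed to DMSO or test compound at 2.5 μM for 48 h. They were then stained with labeled Annexin V and 7-AAD per kit instructions and analysed by flow cytometry. 7-AAD-positive, Annexin V-negative cells counted as necrotic. Experiments run at least 3 times.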
# [19] = tested on: H1299 cells; assay: TUNEL assay; format: cell-based, human; settings: H1299, 24 h
# [20] = tested on: caspase-3, PARP in H1299 cells; assay: Western blot of activated caspase-3 and PARP; format: cell-based, human; settings: H1299, 3 days
# Method in brief: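 H1299 cells treated with test compound, and total protein quantified by BCA. Lysates separated by SDS-PAGE onto nitrocellulose and blocked at least 2 h. Probed overnight at 4 °C with rabbit monoclonal anti-activated caspase-3 and anti-PARP, with actin or GAPDH as loading control. Secondary antibody 1 h at room temperature, then enhanced chemiluminescence detection.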
# [21] = tested on: H1299 tumors; assay: H1299 tumor xenografts in NSG mice without immune cells; format: in vivo, mouse
# [22] = tested on: H1299 tumors; assay: H1299 tumor xenografts in humanized NSG mice; format: in vivo, mouse
# [23] = tested on: Id1, TAK1, XIAP in H1299 tumors; assay: Western blot of BMP downstream targets in H1299 tumor xenografts; format: in vivo, mouse; settings: NSG mice, 4 days
# Method in brief: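 Xenografts made by intradermal flank injection of 2 million H1299 cells into NSG mice. At about 4 mm × 4 mm, mice received test compound at 3 or 10 mg/kg twice daily, or DMSO, for four days. Tumor protein (BCA-quantified) run on SDS-PAGE and blotted to nitrocellulose. Probed with anti-Id1, anti-pTAK1 and anti-XIAP (primary overnight at 4 °C), then ECL detection.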
# [24] = molecular target: T5, ALK5/TGFβR1 (Homo sapiens, UniProt P36897); settings: read-out: IC50 ALK5/TGFβR1; ATP 10 μM
# T5 sequence (P36897 34-503): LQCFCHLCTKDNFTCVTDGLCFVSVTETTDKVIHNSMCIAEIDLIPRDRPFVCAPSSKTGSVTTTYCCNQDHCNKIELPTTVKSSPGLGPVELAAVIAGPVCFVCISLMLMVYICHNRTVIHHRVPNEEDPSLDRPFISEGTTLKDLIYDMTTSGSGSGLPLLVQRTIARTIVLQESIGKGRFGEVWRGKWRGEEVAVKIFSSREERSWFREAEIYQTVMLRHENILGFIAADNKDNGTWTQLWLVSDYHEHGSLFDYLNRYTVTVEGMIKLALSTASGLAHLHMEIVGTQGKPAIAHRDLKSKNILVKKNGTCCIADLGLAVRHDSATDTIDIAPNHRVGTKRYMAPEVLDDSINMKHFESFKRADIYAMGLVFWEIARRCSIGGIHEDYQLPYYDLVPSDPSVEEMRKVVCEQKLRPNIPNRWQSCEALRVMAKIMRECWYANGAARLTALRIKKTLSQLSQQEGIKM
# [25] = NSG mice, IP 3 mg/kg, 10 mg/kg twice daily for 4 days
# [26] = treatment day 21, IHC image analysis
# T3 sequence (O00238 14-502): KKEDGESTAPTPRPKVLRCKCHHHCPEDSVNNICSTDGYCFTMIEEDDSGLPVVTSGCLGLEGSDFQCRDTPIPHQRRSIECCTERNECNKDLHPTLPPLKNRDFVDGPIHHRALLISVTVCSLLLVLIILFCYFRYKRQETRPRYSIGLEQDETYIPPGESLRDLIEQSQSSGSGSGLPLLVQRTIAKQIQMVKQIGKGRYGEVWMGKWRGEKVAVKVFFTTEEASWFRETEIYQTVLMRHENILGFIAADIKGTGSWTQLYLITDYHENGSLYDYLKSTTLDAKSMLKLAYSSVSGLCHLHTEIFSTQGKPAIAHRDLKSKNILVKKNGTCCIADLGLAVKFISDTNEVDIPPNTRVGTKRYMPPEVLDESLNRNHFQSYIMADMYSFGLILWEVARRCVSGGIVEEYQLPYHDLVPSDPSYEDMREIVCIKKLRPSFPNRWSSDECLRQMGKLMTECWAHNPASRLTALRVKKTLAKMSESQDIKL
# T2 sequence (P36894 24-532): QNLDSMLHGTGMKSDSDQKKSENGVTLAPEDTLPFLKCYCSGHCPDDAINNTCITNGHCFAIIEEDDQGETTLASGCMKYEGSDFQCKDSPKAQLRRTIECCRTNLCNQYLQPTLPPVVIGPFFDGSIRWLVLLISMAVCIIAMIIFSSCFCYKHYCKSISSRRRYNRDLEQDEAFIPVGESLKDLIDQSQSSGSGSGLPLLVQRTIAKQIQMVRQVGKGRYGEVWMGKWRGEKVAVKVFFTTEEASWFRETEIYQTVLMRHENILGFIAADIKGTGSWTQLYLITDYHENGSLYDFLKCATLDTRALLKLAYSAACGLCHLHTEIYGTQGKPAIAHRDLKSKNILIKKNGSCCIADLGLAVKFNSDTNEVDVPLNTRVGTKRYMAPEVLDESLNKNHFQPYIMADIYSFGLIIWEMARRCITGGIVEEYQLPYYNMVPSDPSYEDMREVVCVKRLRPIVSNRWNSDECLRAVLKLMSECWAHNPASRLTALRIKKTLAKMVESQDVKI
compound,measurement,setting,value
c1ccc2c(-c3cnn4cc(-c5ccc(OCCN6CCOCC6)cc5)cnc34)ccnc2c1 [DMH2],ClearanceINT,[1],250 mL/min/kg
same,"cell death, JL5 compared with DMH2",[2],same amount of cell death
same,chemical stability on storage (LCMS),[3],revealed a phenolic byproduct due to morpholine side-chain hydrolysis
same,AUCinf,[4]; i.v.,487 ng·h/mL
same,AUClast,[4]; i.v.,485 ng·h/mL
same,CL,[4]; i.v.,68 mL/min/kg
same,T1/2,[4]; i.v.,57 min
same,Vss,[4]; i.v.,0.95 L/kg
same,AUCinf,[4]; p.o.,729 ng·h/mL
same,AUClast,[4]; p.o.,707 ng·h/mL
same,C0/Cmax,[4]; p.o.,684 ng/mL
same,half-life,[4]; stated in discussion,60 min
same,IC50,[5],23 nM
same,IC50,[6],92 nM
same,IC50,[7],43 nM
same,IC50,[8],7950 nM
same,"downregulation of Id1, pTAK1, XIAP in tumor xenografts",[9],"did not downregulate Id1, pTAK1, or XIAP"
c1ccc2c(-c3cnn4cc(-c5ccc(OCCN6CCCCC6)cc5)cnc34)ccnc2c1 [JL5],ClearanceINT,[1],129 mL/min/kg
same,intrinsic clearance lower than that of DMH2,[1],48%
same,AUCinf,"[10]; i.v., 2 mg/kg",381 ng·h/mL
same,AUClast,"[10]; i.v., 2 mg/kg",349 ng·h/mL
same,C0/Cmax,"[10]; i.v., 2 mg/kg",568 ng/mL
same,CL,"[10]; i.v., 2 mg/kg",194 mL/min/kg
same,T1/2,"[10]; i.v., 2 mg/kg",34.2 min
same,Vss,"[10]; i.v., 2 mg/kg",8.78 L/kg
same,AUCinf,[10]; p.o.,"1,645 hr×ng/mL"
same,AUClast,[10]; p.o.,"1,605 hr×ng/mL"
same,C0/Cmax,[10]; p.o.,"1,282 ng/mL"
same,IC50 ALK2/ACVR1,[11],single digit nanomolar
same,IC50,[11]; read-out: IC50 ALK2/ACVR1,1 nM
same,IC50 ALK3/BMPR1A,[12],single digit nanomolar
same,IC50,[12]; read-out: IC50 ALK3/BMPR1A,< 5 nM
same,IC50 ALK6/BMPR1B,[13],single digit nanomolar
same,IC50,[13]; read-out: IC50 ALK6/BMPR1B,2 nM
same,IC50,"[14]; read-out: IC50 BMPR2, ATP 10 μM",8510 nM
same,IC50,[14]; read-out: IC50 for the BMP type II receptor BMPR2,~8000 nM
same,"signs of toxicity (anorexia, lethargy, loss of weight)","[15]; 21-day studies, 10 mg/kg intraperitoneal twice daily",no signs of toxicity
same,blood chemistry screen vs DMSO,[15]; [25],no significant difference
same,"histological examination of livers, lungs, kidneys",[15]; [25],did not reveal any evidence of toxicity
same,"systemic toxicity (loss of appetite, anorexia, lethargy)",[15]; [25],no evidence of systemic toxicity
same,expression of the Id1-luciferase reporter,[16],dose-related decrease
same,"cell death, JL5 compared with DMH2",[2],same amount of cell death
same,dead and live cells vs DMSO control,"[2]; H1299, 7 days",majority of the H1299 cells treated with JL5 were dead
same,growth of A549 cells,[17],suppressed growth
same,"percentage of cells in late apoptosis / necrosis (Annexin V, 7-AAD)",[18],significant increase in the percentage of cells in late stages of apoptosis as well as necrosis
same,DNA double-stranded breaks (TUNEL),[19],induces DNA double-stranded breaks
same,activation of caspase-3 and cleavage of PARP,[20],induced the activation of caspase-3 and cleavage of PARP
same,regression in tumor size,"[21]; 10 mg/mL, from treatment day 5 to day 14",~ 35%
same,"tumor cell death or proliferation (H&E, Ki67)",[21]; after 21 days of treatment,No significant differences
same,size and weight of tumors vs vehicle control,"[22]; 10 mg/kg twice daily, 13 days",significant difference in the size and weight
same,regression in tumor size,"[22]; 10 mg/kg twice daily, from treatment day 7 to day 12",~ 35%
same,necrotic cells compared to control tumors,"[22]; 13 days, H&E image analysis",twice the number of necrotic cells
same,cell death by H&E staining,[22]; 21 days,no noteworthy histomorphological differences
same,proliferation of tumor cells (Ki67),[22]; 21 days,significant reduction in proliferation
same,increase in CD3+ cells within tumor vs DMSO control,[22]; [26],67%
same,increase in CD4+ cells within tumor vs DMSO control,[22]; [26],80%
same,expression of Id1 in tumors,[23]; 3 mg/mL,feedback increase in the expression of Id1
same,"protein expression of Id1, TAK1, XIAP in tumors",[23]; 10 mg/kg,decreased protein expression of Id1 and TAK1 but not XIAP
same,IC50,[24],440 nM
COC(=O)C[C@H](NC(=O)[C@H](C)NC(=O)[C@@H](NC(=O)OCc1ccccc1)C(C)C)C(=O)CF [Z-VAD-FMK] (Cbz-Val-Ala-Asp(OMe)-CH2F),effect on JL5-induced cell death,[2],partially inhibited
CN1C(=O)C(Cc2c[nH]c3ccccc23)NC1=S (stereo not shown) [necrostatin-1],effect on JL5-induced cell death,[2],had no effect
